Measurements taken from ChEMBL document CHEMBL3271971, “Antineoplastic and biochemical properties of arylsulfonylhydrazones of 2-formylpyridine N-oxide” (J Med Chem, 1976).

Tests used:
Mus musculus [1] = experiment: Toxicity in CD-1 mouse allografted with mouse EAC cells assessed as change in body weight at 60 mg/kg administered qd for 6 days (reference value: 26.8%); format: organism-based, Ehrlich; parameters: dose 60 mg/kg; conditions: in vivo, 144 h
Method in brief: (§1)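 Ascitic tumors were transplanted from a donor mouse bearing a 7-day tumor. Daily doses were given for six consecutive days. Percentage body-weight change from onset to termination of therapy served as the index of drug toxicity.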

[2] = Antineoplastic activity against mouse S180A cells allografted in CD-1 mouse assessed as mouse survival at maximum effective dose administered qd for 6 days measured for 50 days relative to control; format: functional
Method in brief: (§2)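 Sarcoma 180 ascites cells were transplanted from a donor mouse bearing a 7-day tumour. Each agent was tested at 10–60 mg/kg/day, once daily for six consecutive days, starting 24 h after transplantation, in groups of 5–10 mice. Pooled untreated controls totalled 40 mice. Mice surviving beyond 50 days were counted as 50-day survivors, and body-weight change over therapy served as the toxicity index.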

L1210 = experiment: Antineoplastic activity against mouse L1210 cells allografted in BDF1 mouse assessed as average survival at 40 mg/kg administered qd for 6 days (reference value: 8.2 +/- 0.4 days); format: functional
Method in brief: (§3)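 Ascitic tumours were transplanted from an appropriate donor mouse carrying a 7-day tumour growth. Drug was given at 10–60 mg/kg/day for six consecutive days. Sensitivity was judged by prolongation of survival time relative to untreated tumour-bearing controls. Mice were weighed throughout, and percentage weight change from onset to end of therapy indicated toxicity.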

Mus musculus [3] = experiment: Effect on RNA synthesis in tumor of CD-1 mouse allografted with mouse S180A cells assessed as [3H]-uridine incorporation at 20 mg/kg, ip pretreated for 1 hr followed by radiotracer-addition measured after 1 hr relative to control; format: functional; conditions: route intraperitoneal
Method in brief: (§4)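 Sarcoma 180 ascites cells implanted 6 days earlier. Mice received a single ip dose of 10–80 mg/kg, then 1 h later an ip tracer: 200 μg thymidine-3H, 200 μg uridine-3H or 125 μg DL-leucine-14C. Tracer was incorporated for 1 h. Specific activity of tumor-cell DNA, RNA or protein is expressed as % of untreated controls. Values are means of 4-16 mice, each analyzed separately.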

[4] = Antineoplastic activity against mouse S180A cells allografted in CD-1 mouse assessed as average survival at 60 mg/kg administered qd for 6 days (reference value: 12.9 +/- 1.2 days); format: functional; method in brief: as §3
[5] = Antineoplastic activity against mouse S180A cells allografted in CD-1 mouse assessed as average survival at maximum effective dose administered qd for 6 days (reference value: 12.5 +/- 0.3 days); format: functional; method in brief: as §2
Mus musculus [6] = experiment: Effect on DNA synthesis in tumor of CD-1 mouse allografted with mouse S180A cells assessed as [3H]-thymidine incorporation at 80 mg/kg, ip pretreated for 3 hrs followed by radiotracer-addition measured after 1 hr relative to control; format: functional; conditions: route intraperitoneal
Method in brief: (§5)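 Mice bearing 6-day Sarcoma 180 ascites implants received a single ip dose of 80 mg/kg. At the stated pretreatment time they were given ip tracer: 200 μg thymidine-3H, 200 μg uridine-3H or 125 μg DL-leucine-14C. After 1 h of incorporation, specific radioactivity of DNA, RNA or protein was read as % of control incorporation.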

Mus musculus [7] = experiment: Effect on DNA synthesis in tumor of CD-1 mouse allografted with mouse S180A cells assessed as [3H]-thymidine incorporation at 80 mg/kg, ip pretreated for 12 hrs followed by radiotracer-addition measured after 1 hr relative to control; format: functional; conditions: route intraperitoneal; method in brief: as §5
Mus musculus [8] = experiment: Effect on RNA synthesis in tumor of CD-1 mouse allografted with mouse S180A cells assessed as [3H]-uridine incorporation at 10 mg/kg, ip pretreated for 1 hr followed by radiotracer-addition measured after 1 hr relative to control; format: functional; conditions: route intraperitoneal; method in brief: as §4
Ehrlich [9] = experiment: Antineoplastic activity against mouse EAC cells allografted in CD-1 mouse assessed as average survival at 40 mg/kg administered qd for 6 days (reference value: 14.4 +/- 1.2 days); format: functional; method in brief: as §3
[10] = Antineoplastic activity against 1-formylisoquinoline thiosemicarbazone-resistant mouse S180A cells allografted in CD-1 mouse assessed as average survival at 40 mg/kg administered qd for 6 days (reference value: 14.4 +/- 0.9 days); format: functional; method in brief: as §3
Mus musculus [11] = experiment: Effect on protein synthesis in tumor of CD-1 mouse allografted with mouse S180A cells assessed as [14C]-leucine incorporation at 40 mg/kg, ip pretreated for 1 hr followed by radiotracer-addition measured after 1 hr relative to control; format: functional; conditions: route intraperitoneal; method in brief: as §4
Ehrlich [12] = experiment: Antineoplastic activity against mouse EAC cells allografted in CD-1 mouse assessed as average survival at 20 mg/kg administered qd for 6 days (reference value: 14.4 +/- 1.2 days); format: functional; method in brief: as §3
Mus musculus [13] = experiment: Toxicity in C3H mouse allografted with mouse Hepa129 cells assessed as change in body weight at 40 mg/kg administered qd for 6 days (reference value: 13.5%); format: organism-based; parameters: dose 40 mg/kg; conditions: in vivo, 144 h; method in brief: as §1
Mus musculus [14] = experiment: Effect on RNA synthesis in tumor of CD-1 mouse allografted with mouse S180A cells assessed as [3H]-uridine incorporation at 80 mg/kg, ip pretreated for 6 hrs followed by radiotracer-addition measured after 1 hr relative to control; format: functional; conditions: route intraperitoneal; method in brief: as §5
Mus musculus [15] = experiment: Toxicity in CD-1 mouse allografted with mouse S180A cells assessed as change in body weight at 60 mg/kg administered qd for 6 days (reference value: 23.2%); format: organism-based; parameters: dose 60 mg/kg; conditions: in vivo, 144 h
Mus musculus [16] = experiment: Effect on protein synthesis in tumor of CD-1 mouse allografted with mouse S180A cells assessed as [14C]-leucine incorporation at 20 mg/kg, ip pretreated for 1 hr followed by radiotracer-addition measured after 1 hr relative to control; format: functional; conditions: route intraperitoneal; method in brief: as §4
Mus musculus [17] = experiment: Toxicity in C3H mouse allografted with mouse Hepa129 cells assessed as change in body weight at 20 mg/kg administered qd for 6 days (reference value: 13.5%); format: organism-based; parameters: dose 20 mg/kg; conditions: in vivo, 144 h; method in brief: as §1
Mus musculus [18] = experiment: Toxicity in CD-1 mouse allografted with 1-formylisoquinoline thiosemicarbazone-resistant mouse S180A cells assessed as change in body weight at 60 mg/kg administered qd for 6 days (reference value: 29.6%); format: organism-based; parameters: dose 60 mg/kg; conditions: in vivo, 144 h; method in brief: as §1
Mus musculus [19] = experiment: Effect on DNA synthesis in tumor of CD-1 mouse allografted with mouse S180A cells assessed as [3H]-thymidine incorporation at 10 mg/kg, ip pretreated for 1 hr followed by radiotracer-addition measured after 1 hr relative to control; format: functional; conditions: route intraperitoneal; method in brief: as §4
Mus musculus [20] = experiment: Effect on RNA synthesis in tumor of CD-1 mouse allografted with mouse S180A cells assessed as [3H]-uridine incorporation at 80 mg/kg, ip pretreated for 12 hrs followed by radiotracer-addition measured after 1 hr relative to control; format: functional; conditions: route intraperitoneal; method in brief: as §5
Mus musculus [21] = experiment: Toxicity in CD-1 mouse allografted with 1-formylisoquinoline thiosemicarbazone-resistant mouse S180A cells assessed as change in body weight at 40 mg/kg administered qd for 6 days (reference value: 29.6%); format: organism-based; parameters: dose 40 mg/kg; conditions: in vivo, 144 h; method in brief: as §1
[22] = Antineoplastic activity against mouse S180A cells allografted in CD-1 mouse assessed as maximum dose required for increase in mouse survival administered qd for 6 days; format: functional
[23] = Antineoplastic activity against mouse S180A cells allografted in CD-1 mouse assessed as average survival at 40 mg/kg administered qd for 6 days (reference value: 12.9 +/- 1.2 days); format: functional; method in brief: as §3
[24] = Antineoplastic activity against mouse S180A cells allografted in CD-1 mouse assessed as mouse survival at 40 mg/kg administered qd for 6 days measured for 50 days relative to control; format: functional; method in brief: as §3

Cc1ccc(S(=O)(=O)N/N=C/c2cccc[n+]2[O-])cc1
Activity (Mus musculus [1]): -1.8%
Survival [2]: 0%
Survival (L1210): 9.2 days
Activity (Mus musculus [3]): 71%
Survival [4]: 38.4 days
Survival [5]: 38.4 days
Activity (Mus musculus [6]): 53%
Activity (Mus musculus [7]): 57%
Activity (Mus musculus [8]): 74%
Survival (Ehrlich [9]): 47 days
Survival [10]: 24.4 days
Activity (Mus musculus [11]): 93%
Survival (Ehrlich [12]): 34.6 days
Activity (Mus musculus [13]): 2.3%
Activity (Mus musculus [14]): 50%
Activity (Mus musculus [15]): -8%
Activity (Mus musculus [16]): 95%
Activity (Mus musculus [17]): 11%
Activity (Mus musculus [18]): 0%
Activity (Mus musculus [19]): 71%
Activity (Mus musculus [20]): 102%
Activity (Mus musculus [21]): 3.4%
Activity [22]: 60 mg/kg
Survival [23]: 36.3 days
survival at 40 mg/kg [24]: 20%
